# Source: ChEMBL document CHEMBL5136969, “A niclosamide-tobramycin hybrid adjuvant potentiates cefiderocol against P. aeruginosa” (2021)
# Assays:
# Type in all cases: functional
# [1] = tested on: Escherichia coli; assay: Antibacterial activity against Escherichia coli 94393 assessed as reduction in bacterial growth after 18 hrs by microbroth dilution method
# Procedure, shortened: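 CLSI microbroth dilution in MHB. Overnight cultures were adjusted to 0.5 McFarland in saline, diluted 1:50, and inoculated at about 5 × 10^5 CFU/mL. Agents were 2-fold serially diluted and incubated 18 h at 37 °C. MIC is the lowest concentration without visible turbidity, confirmed by absorbance at 590 nm. Medium with and without cells served as controls.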
# [2] = tested on: Pseudomonas aeruginosa; assay: Antibacterial activity against MDR clinical isolate Pseudomonas aeruginosa PA108590 assessed as potentiation of cefiderocol antibacterial activity by measuring FIC index after 18 hrs by microbroth dilution method
# Procedure, shortened: (§1)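 Checkerboard in MHB (iron-replete, not iron-depleted CAMHB). Cefiderocol was 2-fold serially diluted along one axis and the adjuvant along the other. Inoculum was 0.5 McFarland diluted 1:50, about 5 × 10^5 CFU/mL final. Incubation was 18 h at 37 °C, with turbidity read visually and confirmed at 590 nm. FIC was the MIC in combination over the MIC alone for each agent, and the FIC index was their sum. Cut-offs were ≤0.5 synergy, >0.5–4 additive, >4 antagonism.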
# [3] = tested on: Pseudomonas aeruginosa; assay: Antibacterial activity against MDR clinical isolate Pseudomonas aeruginosa PA88949 assessed as potentiation of cefiderocol antibacterial activity by measuring FIC index after 18 hrs by microbroth dilution method; procedure, shortened: as §1
# [4] = tested on: Pseudomonas aeruginosa; assay: Potentiation of piperacilin-induced antibiotic activity against Pseudomonas aeruginosa PAO1 assessed as MIC fold reduction at 8 ug/ml after 18 hrs by microbroth dilution method; details: dose 8 µg/ml
# [5] = tested on: Pseudomonas aeruginosa; assay: Antibacterial activity against MDR clinical isolate Pseudomonas aeruginosa PA260 assessed as reduction in bacterial growth after 18 hrs in presence of cefiderocol by microbroth dilution method
# Procedure, shortened: (§2)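 Checkerboard in MHB. Cefiderocol was 2-fold serially diluted along one axis and the adjuvant along the other. Inoculum was prepared from 0.5 McFarland saline suspensions diluted 1:50 in MHB, giving about 5 × 10^5 CFU/mL final. Plates ran 18 h at 37 °C, with turbidity confirmed at 590 nm. FIC = combination MIC ÷ MIC alone for each agent, and FIC index = sum of both. Interpretation: ≤0.5 synergy, >0.5–4 additive, >4 antagonism.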
# [6] = tested on: Pseudomonas aeruginosa; assay: Antibacterial activity against Pseudomonas aeruginosa PAO1 assessed as reduction in bacterial growth after 18 hrs by microbroth dilution method
# Procedure, shortened: (§3)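 CLSI broth microdilution. Overnight cultures were adjusted in saline to 0.5 McFarland, diluted 1:50 in Mueller-Hinton broth (MHB), and inoculated at about 5 × 10^5 CFU/mL. Agents were 2-fold serially diluted in MHB, mixed 1:1 with inoculum, and held at 37 °C for 18 h. MIC was the lowest concentration with no visible turbidity, confirmed at 590 nm.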
# [7] = tested on: Pseudomonas aeruginosa; assay: Antibacterial activity against MDR clinical isolate Pseudomonas aeruginosa PA86052 assessed as reduction in bacterial growth after 18 hrs in presence of cefiderocol by microbroth dilution method; procedure, shortened: as §2
# [8] = tested on: Pseudomonas aeruginosa; assay: Potentiation of cefotaxime-induced antibiotic activity against Pseudomonas aeruginosa PAO1 assessed as MIC fold reduction at 8 ug/ml after 18 hrs by microbroth dilution method; details: dose 8 µg/ml
# Procedure, shortened: (§4)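 Adjuvant held at a fixed 8 μg/mL while the antibiotic was 2-fold serially diluted in Mueller-Hinton broth (MHB), per CLSI microbroth dilution. Overnight cultures were adjusted in saline to 0.5 McFarland, then diluted 1:50 in MHB to about 5 × 10^5 CFU/mL final, and incubated 18 h at 37 °C. MIC was the lowest concentration with no visible turbidity, confirmed at 590 nm. Fold potentiation = MIC alone / MIC with adjuvant.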
# [9] = tested on: Pseudomonas aeruginosa; assay: Antibacterial activity against MDR clinical isolate Pseudomonas aeruginosa PA86052 assessed as reduction in bacterial growth after 18 hrs by microbroth dilution method; procedure, shortened: as §3
# [10] = tested on: Pseudomonas aeruginosa; assay: Antibacterial activity against MDR clinical isolate Pseudomonas aeruginosa PA88949 assessed as reduction in bacterial growth after 18 hrs in presence of cefiderocol by microbroth dilution method; procedure, shortened: as §2
# [11] = tested on: Acinetobacter baumannii; assay: Potentiation of linezolid-induced antibiotic activity against Acinetobacter baumannii ATCC 17978 assessed as MIC fold reduction at 8 ug/ml after 18 hrs by microbroth dilution method; details: dose 8 µg/ml; procedure, shortened: as §4
# [12] = tested on: Pseudomonas aeruginosa; assay: Potentiation of trimethoprim-induced antibiotic activity against Pseudomonas aeruginosa PAO1 assessed as MIC fold reduction at 8 ug/ml after 18 hrs by microbroth dilution method; details: dose 8 µg/ml
# [13] = tested on: Pseudomonas aeruginosa; assay: Antibacterial activity against MDR clinical isolate Pseudomonas aeruginosa PA109084 assessed as potentiation of cefiderocol antibacterial activity by measuring FIC index after 18 hrs by microbroth dilution method; procedure, shortened: as §2
# [14] = tested on: Acinetobacter baumannii; assay: Potentiation of aztreonam-induced antibiotic activity against Acinetobacter baumannii ATCC 17978 assessed as MIC fold reduction at 8 ug/ml after 18 hrs by microbroth dilution method; details: dose 8 µg/ml
# Procedure, shortened: (§5)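 Initial screen in MHB using a fixed 8 μg mL−1 of adjuvant combined with each antibiotic under 2-fold dilution. Broth microdilution used about 5 × 10^5 CFU/mL at 37 °C for 18 h, with visible turbidity read and confirmed at 590 nm. Fold-potentiation = antibiotic MIC alone ÷ antibiotic MIC with adjuvant.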
# [15] = tested on: Acinetobacter baumannii; assay: Potentiation of cotrimoxazole-induced antibiotic activity against Acinetobacter baumannii ATCC 17978 assessed as MIC fold reduction at 8 ug/ml after 18 hrs by microbroth dilution method; details: dose 8 µg/ml; procedure, shortened: as §4
# [16] = tested on: Pseudomonas aeruginosa; assay: Antibacterial activity against colistin-resistant clinical isolate Pseudomonas aeruginosa PA114228 assessed as potentiation of cefiderocol antibacterial activity by measuring FIC index after 18 hrs by microbroth dilution method; procedure, shortened: as §1
# [17] = tested on: Pseudomonas aeruginosa; assay: Antibacterial activity against MDR clinical isolate Pseudomonas aeruginosa PA109084 assessed as reduction in bacterial growth after 18 hrs by microbroth dilution method; procedure, shortened: as §3
# [18] = tested on: Escherichia coli; assay: Potentiation of fosfomycin-induced antibiotic activity against Escherichia coli ATCC 25922 assessed as MIC fold reduction at 8 ug/ml after 18 hrs by microbroth dilution method; details: dose 8 µg/ml; procedure, shortened: as §4
# [19] = tested on: Pseudomonas aeruginosa; assay: Antibacterial activity against MDR clinical isolate Pseudomonas aeruginosa PA259 assessed as potentiation of cefiderocol antibacterial activity by measuring FIC index after 18 hrs by microbroth dilution method; procedure, shortened: as §2
# [20] = tested on: Staphylococcus aureus; assay: Antibacterial activity against Staphylococcus aureus ATCC 29213 assessed as reduction in bacterial growth after 18 hrs by microbroth dilution method; procedure, shortened: as §3
# [21] = tested on: Escherichia coli; assay: Potentiation of cindamycin-induced antibiotic activity against Escherichia coli ATCC 25922 assessed as MIC fold reduction at 8 ug/ml after 18 hrs by microbroth dilution method; details: dose 8 µg/ml; procedure, shortened: as §4
# [22] = tested on: Escherichia coli; assay: Potentiation of cefotaxime-induced antibiotic activity against Escherichia coli ATCC 25922 assessed as MIC fold reduction at 8 ug/ml after 18 hrs by microbroth dilution method; details: dose 8 µg/ml; procedure, shortened: as §5
# [23] = tested on: Pseudomonas aeruginosa; assay: Antibacterial activity against MDR clinical isolate Pseudomonas aeruginosa PA259 assessed as reduction in bacterial growth after 18 hrs by microbroth dilution method; procedure, shortened: as §3
# [24] = tested on: Pseudomonas aeruginosa; assay: Potentiation of pleuromutilin-induced antibiotic activity against Pseudomonas aeruginosa PAO1 assessed as MIC fold reduction at 8 ug/ml after 18 hrs by microbroth dilution method; details: dose 8 µg/ml
# [25] = tested on: Pseudomonas aeruginosa; assay: Potentiation of colistin-induced antibiotic activity against Pseudomonas aeruginosa PAO1 assessed as MIC fold reduction at 8 ug/ml after 18 hrs by microbroth dilution method; details: dose 8 µg/ml; procedure, shortened: as §4
# [26] = tested on: Klebsiella pneumoniae; assay: Antibacterial activity against Klebsiella pneumoniae KP113254 assessed as reduction in bacterial growth after 18 hrs in presence of cefiderocol by microbroth dilution method; procedure, shortened: as §2
compound,measurement,setting,value
NC[C@H]1O[C@H](O[C@H]2[C@H](OCCCCc3cn(-c4ccc(NC(=O)c5cc(Cl)ccc5O)cc4)nn3)[C@@H](O[C@H]3O[C@H](CO)[C@@H](O)[C@H](N)[C@H]3O)[C@H](N)C[C@@H]2N)[C@H](N)C[C@@H]1O,MIC,[1],> 128 µg/mL
same,FIC,[2],0.016
same,FIC,[3],1
same,fold change (FC),[4],4
same,MIC,[5],0.125 µg/mL
same,MIC,[6],64 µg/mL
same,MIC,[7],0.25 µg/mL
same,fold change (FC),[8],4
same,MIC,[9],> 128 µg/mL
same,MIC,[10],0.25 µg/mL
same,fold change (FC),[11],4
same,fold change (FC),[12],4
same,FIC,[13],0.004
same,fold change (FC),[14],4
same,fold change (FC),[15],4
same,FIC,[16],1
same,MIC,[17],> 128 µg/mL
same,fold change (FC),[18],4
same,FIC,[19],0.031
same,MIC,[20],> 128 µg/mL
same,fold change (FC),[21],4
same,fold change (FC),[22],4
same,MIC,[23],> 128 µg/mL
same,fold change (FC),[24],4
same,fold change (FC),[25],4
same,MIC,[26],1 µg/mL
